SUMO1 PPI mod: modulators of human SUMO1-mediated protein-protein interactions | P63165 | SUMO1 binding to a labelled peptide, TR-FRET, 1 h | inhibition, % at 20 µM | 0.33% of 360,000 active; in the data active means inhibition above about 37%
Target sequence (P63165 whole entry, looked up): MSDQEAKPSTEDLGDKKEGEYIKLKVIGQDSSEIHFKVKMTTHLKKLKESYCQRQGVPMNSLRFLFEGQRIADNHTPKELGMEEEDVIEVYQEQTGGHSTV
STEP inh: STEP (human) phosphatase inhibition. P54829. recombinant STEP, OMFP fluorogenic substrate, fluorescence. inhibition, % at 20 µM. 0.25% of 360,000 active. AID 588621;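 active means inhibition at 20 µM, scaled per plate between control wells, above about 37%, limit read from the data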;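 further: 0% = DMSO with enzyme and substrate and 100% = substrate only without enzyme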
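Assay system: isolated STEP enzyme. Buffer or medium: pH 6.0 Bis-Tris with DTT and Tween 20. Also added: fluorogenic phosphatase substrate OMFP at 25 µM final. Dosing: 20 µM, 1% DMSO. Timing: 20 min reaction, room temperature, in the dark. Measured by: fluorescence intensity, excitation 480 nm, emission 540 nm. Evaluation: normalized % inhibition.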
DNMT1 block: DNMT1 (human) enzyme inhibition. inhibition (reported as % activation of signal), % at 10 µM. P26358. DNMT1 molecular beacon, Hinp1I cleavage, fluorescence. 0.83% of 360,000 active. AID 588458; in the data active means inhibition above about 50%
LMPTP block: blocks human LMPTP phosphatase | P24666 | recombinant LMPTP-A, OMFP fluorogenic substrate, fluorescence intensity | inhibition, % at 20 µM | 0.22% of 360,000 active | AID 651560;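 active means compounds that cut the enzyme signal by at least half of the control window in the single-dose screen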;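 further: plate controls were DMSO wells with enzyme plus substrate for no effect and substrate without enzyme for full effect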
Target sequence (P24666 whole entry, looked up): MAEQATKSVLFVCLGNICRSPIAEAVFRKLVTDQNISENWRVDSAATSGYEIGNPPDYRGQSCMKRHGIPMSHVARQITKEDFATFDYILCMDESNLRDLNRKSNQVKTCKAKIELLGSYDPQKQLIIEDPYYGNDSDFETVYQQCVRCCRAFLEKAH
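Test system – LMPTP-A phosphatase enzyme · Quantity – 0.625 nM LMPTP-A final · Reagent – OMFP substrate, 400 µM final · Dosing – one test concentration per compound, 20 µM, with 3% DMSO overall · Timing – 50 min enzyme reaction at room temperature, protected from light · Detection – fluorescence intensity · Controls – substrate-only low control, DMSO enzyme-plus-substrate high control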
Scp1 inh: blocks human Scp-1 phosphatase activity; Recombinant Scp1, phosphopeptide, malachite green phosphate absorbance; Q9GZU7; 0.88% of 340,000 active; inhibition, % at 20 µM;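 active means inhibition above about 50% at 20 µM, limit read from the data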;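 further: plate controls were DMSO wells with enzyme for no effect and wells lacking enzyme for full effect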
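assay system = SCP-1 phosphatase catalytic domain, residues 76-261 | buffer or medium = 50 mM Tris acetate pH 5.5, 0.005% Tween-20, 10 mM MgCl2 | incubation = enzyme reaction 45 min at room temperature, colour 5 min, stabilisation 30 min | signal = Phosphate-binding colour reagent, absorbance read at 630 nm | measure = % inhibition at 20 µM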
SUMO HTRF inh: blocks human SUMOylation mediated by UBC9 | 0.36% of 290,000 active | P63279 | HTRF SUMOylation assay, SAE1/SAE2 + UBC9, in vitro | inhibition, % at 35 µM; in the data active means inhibition above about 50%, passing the limit was not always enough
Target sequence (P63279 whole entry, looked up): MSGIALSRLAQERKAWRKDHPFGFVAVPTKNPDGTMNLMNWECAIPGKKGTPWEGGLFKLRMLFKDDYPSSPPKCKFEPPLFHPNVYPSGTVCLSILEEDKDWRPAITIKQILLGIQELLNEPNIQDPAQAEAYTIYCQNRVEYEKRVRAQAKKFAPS
* = called active by the depositor; i = inactive; · = no result given; + = active, no number; ! = not confirmed by another sample. The list is not random: actives were taken first. Their share in the collection is about 1.9%.

SMILES	SUMO1 PPI mod	STEP inh	DNMT1 block	LMPTP block	Scp1 inh	SUMO HTRF inh
COc1cccc(C(C(=O)NCc2ccccc2)N(C(=O)c2csnn2)C2CC2)c1 (stereo not drawn)	6	2	-2	0	-5	13
CC(C)(C)OC(=O)[C@H](Cc1ccccc1)NC(=O)c1ncn2c1c(=O)[nH]c1ccc(Br)cc12	-28	2	48	73*	·	·
O=C(Nc1ccc([N+](=O)[O-])cc1Cl)c1cc(Cl)ccc1O	14	4	-5	72*	35	·
O=C(COC(=O)c1ccc(Br)o1)Nc1ccc2[nH]c(=O)[nH]c2c1	39*	2	8	-1	1	·
Cc1cccc(C)c1NC(=S)NC(=O)c1cccc(Cl)c1	5	0	-9	1	·	·
C[n+]1c2cc(N)ccc2cc2ccc(N)cc21	78*!	i	+	8	-1	·
O=C(CSc1nc2ccccc2n1CCc1ccccc1)N1CCOCC1	4	-1	-4	-2	-3	-4
O=C(N/N=C/c1cccnc1)c1ccc(Cl)c(Cl)c1	-15	-1	0	-2	-13	·
CN1CCN(C(=O)c2cnn(-c3ccccc3)c2NC(=O)c2ccccc2Cl)CC1	55*	1	-2	0	-5	2
COc1ccc2noc3c2c1C(=O)c1ccccc1-3	-30	-386	187*	-23	-6	·
Cc1ccc(NC(=O)c2ccc(-c3nn(C)c(=O)c4ccccc34)cc2)cc1	1	4	-9	2	-9	28
CCOc1cccc(-c2c(C(=O)N/N=C/c3ccoc3)nnn2-c2nonc2N)c1	-9	-5	1	-1	-6	0
Cc1n[nH]c(=S)n(NC(=O)/C=C/C(=O)Nn2c(=S)[nH]nc(C)c2=O)c1=O	67*	6	34	1	21	99*
Cc1cc(C)c2c(N)c(C(=O)Nc3ccc([N+](=O)[O-])cc3)sc2n1	44*	19	-10	28	39	-8
CCCn1cnc2c(SCc3ccccc3Cl)nc(N)nc21	5	-4	-6	-1	-8	·
CCOc1cc(/C=C2\C(=O)ON=C2C)ccc1OCc1ccccc1	40*	1	8	-1	-18	5
CSc1nc2ccc3nc(NC(=O)c4cccs4)sc3c2s1	44*	3	15	16	3	-2
C=CCOc1ccccc1CN(C(=O)CCl)c1ccc2c(c1)OCO2	-2	-1	79*	0	-10	9
O=C(O)c1cc([N+](=O)[O-])ccc1N1CCCCC1	-28	1	2	3	15	-4
Cc1cc(C(=O)N/N=C/c2ccco2)n[nH]1	-6	-1	1	0	-1	-8
CCCC(=O)OCC(=O)Nc1ccc2c(c1)OCO2	8	-3	-5	0	-9	-4
CC1CCCN(Cc2c(O)ccc3c2O/C(=C\c2ccco2)C3=O)C1 (stereo not drawn)	2	-6	61*	14	6	25
CNC(=O)C[C@@H]1C(=O)N(c2ccc(OC)cc2)CC1(C)C	-2	-3	1	0	·	·
Cc1ccccc1NC1=C/C(=N\S(=O)(=O)c2cccs2)c2ccccc2C1=O	29	7	69*	9	-14	73*
C=C1C(=O)C23C(O)C1CCC2C12COC3(O)C(O)C1C(C)(C)CCC2O (stereo not drawn)	2	-1	-2	-2	·	·
SMILES	SUMO1 PPI mod	STEP inh	DNMT1 block	LMPTP block	Scp1 inh	SUMO HTRF inh
O=C(OCCNc1nc(-c2ccccc2)nc2ccccc12)c1cccnc1	3	0	-1	62*	1	0
CCN(CC)c1ccc(NC(=O)Cn2ncc3c(C)n(Cc4ccccc4F)c(C)c3c2=O)c(C)c1	-3	4	60*	5	-8	16
CCn1cc(C(=O)O)c(=O)c2cnc(N3CCN(C(=S)NC(=O)c4ccc(Cl)cc4Cl)CC3)nc21	12	3	2	51*	-6	10
Cc1ccc(S(=O)(=O)C(C#N)c2nc3ccccc3nc2N2CCCCC2)cc1 (stereo not drawn)	·	·	·	·	·	83*
Nc1ccc(O)c2c1C(=O)c1ccccc1C2=O	13	37*	89*	73*	80*	-34
CC(=O)Nc1ccc(NC(=O)Cn2c(-c3ccc(F)cc3)cnc2SCC(=O)Nc2c(C)cccc2C)cc1	-1	2	18	-1	-2	51*
COc1cc(OC)cc(C(=O)Nc2ccc(N3CCN(C(=O)c4cccs4)CC3)cc2)c1	42*	3	-4	3	-2	-4
CCOC(=O)c1c(-c2ccccc2)oc2ccc(OC(C)C(=O)O)cc12 (stereo not drawn)	1	1	1	-1	-13	55*
Cc1cc(N)c2cc(NC(=O)/C=C/c3ccccc3Cl)ccc2n1	89*	6	53*	20	-5	5
O=C(N/N=C/c1ccc(F)cc1)c1ccc(Br)cc1	-1	-3	1	0	30	-4
COc1cccc(S(=O)(=O)N(C)C[C@@H]2OCc3cn(nn3)CCCC(=O)N([C@@H](C)CO)C[C@H]2C)c1	2	-1	4	-2	·	·
CCCCNC(=O)c1ccc(Cn2c(=S)[nH]c3c([nH]c4ccc(OC)cc43)c2=O)cc1	5	-2	26	-1	-2	53*
NC(CSC(c1ccccc1)(c1ccccc1)c1ccccc1)C(=O)O (stereo not drawn)	1	6	52*	1	2	·
O=C(NC1CCN(Cc2ccccc2)CC1)c1cc(S(=O)(=O)N2CCOCC2)ccc1Cl	0	-3	1	1	-5	·
Cc1ccc([C@@H]2[C@@H]3C(=O)N(C)C(=O)[C@@H]3[C@]3(C)C(=O)N(CC4CC4)CC(=O)N23)o1	4	-4	1	-1	7	2
O=C(O)c1cccc(NC(=S)NC(NC(=O)c2ccccc2[N+](=O)[O-])C(Cl)(Cl)Cl)c1 (stereo not drawn)	-7	-1	4	-2	-1	-15
Nn1c(SCC(=O)Nc2c(F)cc(F)cc2Br)nnc1C1CCCCC1	46*	4	-46	0	0	6
Cc1ccc(NC(=S)Nc2cccc3cnccc23)cc1C	9	5	-17	2	1	96
O=C(Nc1nccs1)c1cccc(N2C(=O)c3cccc4c([N+](=O)[O-])ccc(c34)C2=O)c1	-14	-2	78*	-3	-2	30

High-throughput results (PubChem)
